From ChEMBL document CHEMBL1132620, “Piperazine imidazo[1,5-a]quinoxaline ureas as high-affinity GABAA ligands of dual functionality” (J Med Chem, 1999)
The source made the active and inactive calls. The calls are words filed in the database; no cut-off is given here.

Legend:
Mus musculus [1] = experiment: In vivo efficacy is evaluated by percent control of cerebellar GMP levels in (drug+stress) treated mice/mice under stress; assay type: functional; parameters: concentration or dose not given beside the values
Outline: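 Male CF-1 mice given drug orally in vehicle 122 before electric footshock stress, controls given vehicle (1 mL/100 g); killed 30 min after treatment; cerebellum homogenized in 1% perchloric acid, iced 30 min, boiled 5 min, spun 17000g 20 min; supernatant cGMP by radioimmunoassay, expressed as % of stress control.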

[2] = molecular target: GABA-A receptor; anion channel; experiment: (§1) Displacement of [3H]flunitrazepam from GABA-A benzodiazepine receptor of rat cortical membranes; assay type: cell membranes, Membrane
Outline: (§2)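 Rat membranes incubated 60 min at 4 °C with [3H]flunitrazepam, 50 µg membrane protein and graded test drug in 200 µL containing NaCl, 10 mM Hepes/Tris pH 7.4 and 1 mM MgCl2; bound ligand separated by rapid filtration on GF/B; mean affinity, SE ≤10% of mean.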

Rattus norvegicus = experiment: In vivo efficacy evaluated for ability to antagonize metrazole induced clonic convulsions in rat after ip injection; assay type: functional
[3] = molecular target: T1, GABA-A receptor; alpha-1/beta-2/gamma-2 (Homo sapiens) (UniProt P14867+P47870+P18507); experiment: (§3) In vitro GABA-mediated chloride current in A293 cells expressing GABA-A benzodiazepine receptor alpha-1-beta-2-gamma-2 subunits at 5 uM; assay type: functional, cell-based; details: HEK293
[4] = molecular target: T2, GABA-A receptor; anion channel (Rattus norvegicus) (UniProt O09028+P15431+P18506+P18508+P19969+P20236+P23574+P23576+P28471+P28473+P30191+P62813+P63079+P63138+Q91ZM7+Q9ES14); experiment: as §1; assay type: cell membranes; parameters: concentration or dose not given beside the values; details: Membrane, concentration not given here; outline: as §2
[5] = molecular target: T2, GABA-A receptor; anion channel (Rattus norvegicus); experiment: Shift in [35S]TBPS binding to GABA-A Benzodiazepine receptor of rat brain membrane
[6] = molecular target: T1, GABA-A receptor; alpha-1/beta-2/gamma-2 (Homo sapiens); experiment: as §3; assay type: functional, cell-based; details: HEK293; remark: listed apart in the source
Mus musculus [7] = species: Mus musculus; experiment: Ability to antagonize the muscle relaxation effect in mice caused by a benzodiazepine full agonist, triazolam.; assay type: functional
Outline: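 Muscle relaxation induced by triazolam; test compound and triazolam given separately, traction scored 30 min after dosing; ED50 for blocking the relaxant effect.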

Mus musculus [8] = experiment: In vivo acute electroshock physical dependence activity in mice; Not active.; assay type: functional, organism-based

Ki [2] [nM] | Change in Cl- current [3] | inhibition [4] [%] | Shift [5] | Change in Cl- current [6] | SMILES | Control (Mus musculus [1]) [%] | ED50 (Rattus norvegicus) [mg/kg] | ED50 (Mus musculus [7]) [mg/kg] | Acute electroshock activity (Mus musculus [8])
1.04 | 0 | 95 | -0.14 | 0.5 | C[C@@H]1CN(C(=O)N2Cc3c(C(=O)OC(C)(C)C)ncn3-c3ccc(F)cc32)C[C@H](C)N1 | 74 | 35.3 | > 30 | –
3.04 | 0 | 82 | -0.018 | 0.5 | C[C@@H]1CN(C(=O)N2Cc3c(C(=O)OC(C)(C)C)ncn3-c3ccccc32)C[C@H](C)N1 | 94 | > 50 | > 30 | –
2.69 | -0.1 | 29 | 0.44 | 1 | C[C@@H]1CN(C(=O)N2Cc3c(C(=O)OC(C)(C)C)ncn3-c3ccc(F)cc32)C[C@H](C)N1C | 77 | 35.3 | 21.8 | –
5.17 | 0.05 | 22 | 0.1 | 0.7 | Cc1ccc2c(c1)N(C(=O)N1C[C@@H](C)N[C@H](C)C1)Cc1c(C(=O)OC(C)(C)C)ncn1-2 | 49 | 6.3 | – | –
250 | 0.22 | – | 0.54 | – | Cc1cccc2c1N(C(=O)N1C[C@@H](C)N[C@@H](C)C1)Cc1c(C(=O)OC(C)(C)C)ncn1-2 | – | > 50 | – | –
13.3 | 0.75 | 68 | 0.63 | – | CC1CN(C)CC(C)N1C(=O)N1Cc2c(C(=O)OC(C)(C)C)ncn2-c2ccc(F)cc21 (stereo not drawn) | 82 | 8.8 | > 30 | –
28.2 | 0.29 | 44 | 0.05 | – | C[C@@H]1CN(C(=O)N2Cc3c(C(=O)OC(C)(C)C)ncn3-c3cccc(Cl)c32)C[C@H](C)N1 | 95 | > 50 | > 30 | –
2.35 | 0.8 | 63 | 0.41 | 0.6 | CC1CN(C(=O)N2Cc3c(C(=O)OC(C)(C)C)ncn3-c3ccc(Cl)cc32)CC(C)N1 (stereo not drawn) | – | 10.5 | 17.3 | –
37.1 | 0.8 | 24 | 0.68 | 0.7 | C[C@@H]1CN(C(=O)N2Cc3c(C(=O)OC(C)(C)C)ncn3-c3ccc(C(F)(F)F)cc32)C[C@@H](C)N1 | 92 | 4.4 | > 30 | –
5.13 | 0.05 | 62 | 0.56 | 0.5 | C[C@@H]1CN(C(=O)N2Cc3c(C(=O)OC(C)(C)C)ncn3-c3ccc(Cl)cc32)C[C@@H](C)N1 | – | 1.3 | > 30 | –

The next lines start with the compound.

SMILES | Ki [2] [nM] | Change in Cl- current [3] | inhibition [4] [%] | Shift [5] | Change in Cl- current [6] | Control (Mus musculus [1]) [%] | ED50 (Rattus norvegicus) [mg/kg] | ED50 (Mus musculus [7]) [mg/kg] | Acute electroshock activity (Mus musculus [8])
C[C@@H]1CN(C(=O)N2Cc3c(C(=O)OC(C)(C)C)ncn3-c3ccc(Cl)cc32)CCN1 | 5.96 | 0 | 75 | 0.01 | 0.6 | 57 | 3.7 | 27.5 | –
CN(C)C(=O)N1Cc2c(C(=O)OC(C)(C)C)ncn2-c2ccccc21 | 5.25 | 0.09 | – | 0.15 | – | – | > 50 | – | –
CC(C)(C)OC(=O)c1ncn2c1CN(C(=O)N1CC3CC1CN3)c1cc(Cl)ccc1-2 (stereo not drawn) | 30.1 | 0.5 | 4 | 0.33 | 0.3 | – | > 50 | – | inactive
CC(C)(C)OC(=O)c1ncn2c1CN(C(=O)N1CCNCC1)c1ccccc1-2.Cl | 4.11 | – | – | 0.04 | 0.35 | – | > 50 | – | –
C[C@@H]1CN(C(=O)N2Cc3c(C(=O)OC(C)(C)C)ncn3-c3ccc(Cl)cc32)C[C@H](C)N1S(C)(=O)=O.ClCCl | 4.18 | 0.9 | 8 | 0.76 | – | – | > 50 | > 30 | inactive
C[C@@H]1CN(C(=O)N2Cc3c(C(=O)OC(C)(C)C)ncn3-c3ccccc32)C[C@H](C)N1C | 6.67 | -0.1 | – | -0.82 | 0.5 | – | > 50 | – | –
CC1CN(C(=O)N2Cc3c(C(=O)OC(C)(C)C)ncn3-c3ccc(Cl)cc32)C(C)CN1.O=C(O)CC(=O)O (stereo not drawn) | 7.8 | -0.05 | 71 | 0.41 | 0.3 | – | 17.6 | > 30 | –
CC1CNCC(C)N1C(=O)N1Cc2c(C(=O)OC(C)(C)C)ncn2-c2ccc(F)cc21 (stereo not drawn) | 3.45 | 0 | 69 | 0.02 | 0.72 | 100 | 10.5 | > 30 | –
CC(C)(C)OC(=O)c1ncn2c1CN(C(=O)N1CC3CCC(C1)N3)c1cc(Cl)ccc1-2 | 5.45 | 0.2 | – | 0.2 | 0.73 | – | > 50 | – | –
CN1CC2CC1CN2C(=O)N1Cc2c(C(=O)OC(C)(C)C)ncn2-c2ccc(Cl)cc21 (stereo not drawn) | 4.89 | 1 | 11 | 0.68 | 1.6 | – | 7.4 | > 30 | –
C[C@@H]1NCCN(C(=O)N2Cc3c(C(=O)OC(C)(C)C)ncn3-c3ccc(Cl)cc32)[C@H]1C | 4.03 | 0.48 | 55 | 0.07 | 0.68 | – | 17.7 | 35 | –
Cc1ccc2c(c1)N(C(=O)N1CCN[C@H](C)C1)Cc1c(C(=O)OC(C)(C)C)ncn1-2 | 5.47 | 0.1 | 51 | 0.19 | 0.8 | 59 | 2.7 | 17.3 | –
CC(C)(C)OC(=O)c1ncn2c1CN(C(=O)N1CCNCC1)c1cc(Cl)ccc1-2 | 3.99 | 0 | – | -0.02 | 0.4 | – | > 50 | – | –
Cc1cccc2c1N(C(=O)N1C[C@@H](C)N(C)[C@@H](C)C1)Cc1c(C(=O)OC(C)(C)C)ncn1-2 | 470 | 0.33 | – | 0.48 | – | – | > 50 | – | –
Cc1ccc2c(c1)N(C(=O)N1CCNCC1)Cc1c(C(=O)OC(C)(C)C)ncn1-2 | 14.7 | 0.4 | – | 0.3 | 0.55 | – | 21 | > 30 | –
CN1C2CCC1CN(C(=O)N1Cc3c(C(=O)OC(C)(C)C)ncn3-c3ccc(Cl)cc31)C2 | 9.15 | 2 | 26 | 0.68 | 2.1 | – | 29.7 | > 30 | –
C[C@@H]1CN(C(=O)N2Cc3c(C(=O)OC(C)(C)C)ncn3-c3ccc(C(F)(F)F)cc32)CCN1 | 23.2 | 1 | 30 | 0.6 | 1 | 88 | 8.9 | > 30 | –
